Experiments:
[1] = target: Sodium-dependent serotonin transporter (Rattus norvegicus) (UniProt P31652); assay: Inhibition of [3H]citalopram binding at rat serotonin transporter; 10 uM
Procedure, shortened: (§1)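 Contract-lab radioligand displacement, percent inhibition at 10 μM test compound; 5HTT used [³H]citalopram at 0.7 nM final, NET used [³H]desmethylimipramine at 3.0 nM final.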

[2] = target: Norepinephrine transporter (Rattus norvegicus) (UniProt Q9WTR4); assay: Inhibition of [3H]desmethylimipramine binding at rat norepinephrine transporter; 10 uM; procedure, shortened: as §1
Chain of Norepinephrine transporter (Rattus norvegicus) (Q9WTR4 as listed by the source): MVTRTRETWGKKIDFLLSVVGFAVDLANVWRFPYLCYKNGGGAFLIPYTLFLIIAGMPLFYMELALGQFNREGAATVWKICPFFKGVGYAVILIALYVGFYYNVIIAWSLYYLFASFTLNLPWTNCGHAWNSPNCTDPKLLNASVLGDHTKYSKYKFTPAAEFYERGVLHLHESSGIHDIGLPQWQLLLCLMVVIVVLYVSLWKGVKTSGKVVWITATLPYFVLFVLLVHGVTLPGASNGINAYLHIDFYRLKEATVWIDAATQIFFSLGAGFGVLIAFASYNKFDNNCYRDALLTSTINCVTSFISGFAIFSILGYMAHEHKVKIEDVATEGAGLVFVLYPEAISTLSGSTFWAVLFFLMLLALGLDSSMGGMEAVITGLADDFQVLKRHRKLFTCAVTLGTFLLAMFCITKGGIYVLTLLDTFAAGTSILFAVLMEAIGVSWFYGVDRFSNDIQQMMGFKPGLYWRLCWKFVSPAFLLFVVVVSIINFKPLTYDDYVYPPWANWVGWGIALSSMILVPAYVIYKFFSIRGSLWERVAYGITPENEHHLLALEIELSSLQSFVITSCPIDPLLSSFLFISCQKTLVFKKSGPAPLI

[3] = target: T1, Sodium-dependent dopamine transporter (Rattus norvegicus, UniProt P23977); assay: Inhibition of [3H]dopamine uptake in rat caudate putamen.; type: functional, tissue-based
T1 sequence (P23977 whole entry): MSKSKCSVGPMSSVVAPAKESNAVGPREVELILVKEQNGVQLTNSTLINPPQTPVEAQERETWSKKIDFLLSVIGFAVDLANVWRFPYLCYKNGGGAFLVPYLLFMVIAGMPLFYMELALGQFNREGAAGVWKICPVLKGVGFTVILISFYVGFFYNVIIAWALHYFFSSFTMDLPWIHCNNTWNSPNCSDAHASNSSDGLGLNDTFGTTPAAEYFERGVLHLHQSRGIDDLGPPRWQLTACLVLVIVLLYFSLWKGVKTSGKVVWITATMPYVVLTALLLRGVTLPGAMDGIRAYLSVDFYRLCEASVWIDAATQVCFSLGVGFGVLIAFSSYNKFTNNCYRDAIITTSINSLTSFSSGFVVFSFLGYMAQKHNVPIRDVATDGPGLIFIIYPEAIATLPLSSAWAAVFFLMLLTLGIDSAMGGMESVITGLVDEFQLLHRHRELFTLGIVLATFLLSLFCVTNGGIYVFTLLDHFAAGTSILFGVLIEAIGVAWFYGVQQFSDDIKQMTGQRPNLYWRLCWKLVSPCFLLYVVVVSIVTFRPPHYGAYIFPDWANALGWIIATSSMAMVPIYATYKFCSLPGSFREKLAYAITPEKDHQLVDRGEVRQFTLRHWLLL

[4] = target: T2, Muscarinic acetylcholine receptor M1 (Rattus norvegicus, UniProt P08482); assay: Affinity for rat M1 acetylcholine receptor using [3H]pirenzepine displacement.
T2 sequence (P08482 whole entry): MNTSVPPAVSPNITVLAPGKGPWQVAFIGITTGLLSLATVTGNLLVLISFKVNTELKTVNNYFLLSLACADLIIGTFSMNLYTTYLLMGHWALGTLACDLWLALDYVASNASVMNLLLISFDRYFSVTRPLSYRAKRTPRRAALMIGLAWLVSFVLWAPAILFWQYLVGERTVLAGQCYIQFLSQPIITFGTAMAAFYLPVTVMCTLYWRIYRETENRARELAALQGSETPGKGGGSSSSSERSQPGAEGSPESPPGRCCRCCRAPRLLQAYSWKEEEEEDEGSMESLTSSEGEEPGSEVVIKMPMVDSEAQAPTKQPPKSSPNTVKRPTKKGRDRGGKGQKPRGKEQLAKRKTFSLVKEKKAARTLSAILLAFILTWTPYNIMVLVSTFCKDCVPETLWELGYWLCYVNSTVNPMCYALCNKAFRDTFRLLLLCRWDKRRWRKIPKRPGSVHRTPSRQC

[5] = target: T3, Muscarinic acetylcholine receptor M2 (Rattus norvegicus, UniProt P10980); assay: Affinity for rat M2 acetylcholine receptor using [3H]-AF DX 384 displacement.
T3 sequence (P10980 whole entry): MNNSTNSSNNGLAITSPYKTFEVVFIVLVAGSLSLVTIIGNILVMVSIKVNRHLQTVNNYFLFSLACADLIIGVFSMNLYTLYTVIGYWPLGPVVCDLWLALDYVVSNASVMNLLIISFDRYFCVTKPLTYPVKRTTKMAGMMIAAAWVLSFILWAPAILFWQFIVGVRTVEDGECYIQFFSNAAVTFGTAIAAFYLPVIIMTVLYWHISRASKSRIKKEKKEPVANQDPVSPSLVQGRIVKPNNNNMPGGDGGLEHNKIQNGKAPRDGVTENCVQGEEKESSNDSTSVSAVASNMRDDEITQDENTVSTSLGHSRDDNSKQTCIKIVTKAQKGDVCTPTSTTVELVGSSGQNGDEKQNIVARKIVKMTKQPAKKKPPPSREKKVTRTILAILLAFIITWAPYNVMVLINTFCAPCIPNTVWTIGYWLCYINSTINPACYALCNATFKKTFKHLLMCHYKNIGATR

[6] = target: T1, Sodium-dependent dopamine transporter; assay: Affinity for rat dopamine transporter using [3H]WIN-35428 displacement.
Procedure, shortened: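 Rat caudate putamen (male Sprague–Dawley, 200–250 g) homogenised in ice-cold modified Krebs-HEPES, pH 7.4, washed and used fresh (0.5% w/v). Filtration, scintillation counting. Ki from nonlinear least-squares fitting of three independent experiments, F test model selection.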

Chain of Sodium-dependent serotonin transporter (Rattus norvegicus) (P31652 whole entry): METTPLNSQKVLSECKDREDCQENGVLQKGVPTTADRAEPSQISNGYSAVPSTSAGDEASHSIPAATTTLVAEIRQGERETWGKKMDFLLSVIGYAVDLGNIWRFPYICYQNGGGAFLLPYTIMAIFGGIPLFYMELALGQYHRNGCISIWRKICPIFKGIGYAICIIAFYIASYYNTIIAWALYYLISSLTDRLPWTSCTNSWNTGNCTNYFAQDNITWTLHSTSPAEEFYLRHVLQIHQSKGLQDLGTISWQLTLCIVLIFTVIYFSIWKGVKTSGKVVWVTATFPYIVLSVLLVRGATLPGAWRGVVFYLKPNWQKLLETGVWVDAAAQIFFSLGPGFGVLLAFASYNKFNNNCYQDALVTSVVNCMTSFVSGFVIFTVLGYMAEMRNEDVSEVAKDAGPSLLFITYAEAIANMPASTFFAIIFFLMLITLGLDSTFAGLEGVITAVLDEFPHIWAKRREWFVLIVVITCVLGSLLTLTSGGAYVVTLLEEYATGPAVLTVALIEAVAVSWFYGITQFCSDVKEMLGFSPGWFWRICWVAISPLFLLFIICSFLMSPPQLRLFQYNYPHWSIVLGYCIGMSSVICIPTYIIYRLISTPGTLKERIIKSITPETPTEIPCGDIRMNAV

Row | Compound | inhibition [1] [%] | inhibition [2] [%] | IC50 [3] [µM] | Ki [4] [µM] | Ki [5] [µM] | Ki [6] [µM]
1 | CN1C2CCC1CC(OC(c1ccccc1)c1ccc(Cl)cc1)C2 (stereo in doubt; 7a) [listing 1 of 2 here] | 34 | 32 |  |  |  | 
2 | CN1[C@@H]2CC[C@H]1C[C@@H](OC(c1ccccc1)c1ccc(F)cc1)C2 (stereo partly drawn) | 35.2 | 37.9 |  |  |  | 
3 | Cc1ccc(C(O[C@H]2C[C@H]3CC[C@@H](C2)N3C)c2ccccc2)cc1 (stereo partly drawn) | 35.4 | 31.8 | 0.512 |  |  | 
4 | CN1[C@@H]2CC[C@H]1C[C@@H](OC(c1ccccc1)c1ccc(O)cc1)C2 (stereo partly drawn) | 23.3 | 27.3 | 0.677 |  |  | 
5 | CN1[C@@H]2CC[C@H]1C[C@@H](OC(c1ccccc1)c1ccc(C#N)cc1)C2 (stereo partly drawn) | 40 | 16 | 0.222 |  |  | 
6 | CN1C2CCC1CC(OC(c1ccccc1)c1ccc(Cl)cc1)C2 (stereo in doubt; 10) [listing 1 of 2 here] |  |  | 3.52 | 0.0041 | 0.0874 | 
7 | Cc1ccc(C(O[C@H]2C[C@H]3CC[C@@H](C2)N3C)c2ccc(C)cc2)cc1 | 35.5 | 35.1 | 2.54 |  |  | 
8 | CN1[C@@H]2CC[C@H]1C[C@@H](OC(c1ccccc1)c1ccc(C(C)(C)C)cc1)C2 (stereo partly drawn) | 24.7 | 37.6 | 4.46 |  |  | 
9 | CN1[C@@H]2CC[C@H]1C[C@@H](OC(c1ccccc1)c1ccc(C(F)(F)F)cc1)C2 (stereo partly drawn) | 49.1 | 34.6 | 2.15 |  |  | 
10 | CN1C2CCC1CC(OC(c1ccccc1)c1ccc(Cl)cc1)C2 (stereo in doubt; 10) [listing 2 of 2 here] | 37.2 | 27.9 |  |  |  | 
11 | CN1[C@@H]2CC[C@H]1C[C@@H](OC(c1ccccc1)c1ccc([N+](=O)[O-])cc1)C2 (stereo partly drawn) | 54 | 29 | 0.219 |  |  | 
12 | CN1[C@@H]2CC[C@H]1C[C@@H](OC(c1ccc(F)cc1)c1ccc(Cl)c(Cl)c1)C2 (stereo partly drawn) | 80.3 | > 57.8 | 0.024 |  |  | 
13 | CN1[C@@H]2CC[C@H]1C[C@@H](OC(c1ccccc1)c1ccc(Cl)c(Cl)c1)C2 (stereo partly drawn) | 66.2 | 56.5 | 0.047 |  |  | 0.0211
14 | CN1C2CCC1CC(OC(c1ccccc1)c1ccc(Cl)cc1)C2 (stereo in doubt; 7a) [listing 2 of 2 here] |  |  | 0.115 | 0.0036 | 0.0366 | 0.03
15 | CN1C2CCC1CC(OC(c1ccc(F)cc1)c1ccc(F)cc1)C2 (stereo not drawn) | 62 | 30 |  |  |  | 
16 | CCc1ccc(C(O[C@H]2C[C@H]3CC[C@@H](C2)N3C)c2ccccc2)cc1 (stereo partly drawn) | 42.7 | 32.7 | 0.984 |  |  | 
17 | CN1[C@@H]2CC[C@H]1C[C@@H](OC(c1ccc(Cl)cc1)c1ccc(Cl)cc1)C2 | 54 | > 43 |  |  |  | 
18 | COc1ccc(C(O[C@H]2C[C@H]3CC[C@@H](C2)N3C)c2ccccc2)cc1 (stereo partly drawn) | 30.5 | 30.9 | 0.468 |  |  | 0.0784
19 | COc1ccc(C(O[C@H]2C[C@H]3CC[C@@H](C2)N3C)c2ccc(OC)cc2)cc1 | 31 | 34 | 2.88 |  |  | 2
20 | CN1[C@@H]2CC[C@H]1C[C@@H](OC(c1ccc(Br)cc1)c1ccc(Br)cc1)C2 | 41 | 41.1 | 0.034 | 0.0708 |  | 
21 | CN1[C@@H]2CC[C@H]1C[C@@H](OC(c1ccccc1)c1ccc(Br)cc1)C2 (stereo partly drawn) | 39 | 37 | 0.029 |  |  | 

— ChEMBL document CHEMBL1128449, “Novel 4'-substituted and 4',4"-disubstituted 3 alpha-(diphenylmethoxy)tropane analogs as potent and selective dopamine uptake inhibitors” (J Med Chem, 1995)
